This is an account of results in ChEMBL document CHEMBL3400098, “Aza follow-ups to BI 207524, a thumb pocket 1 HCV NS5B polymerase inhibitor. Part 1: Mitigating the genotoxic liability of an aniline metabolite” (Bioorg Med Chem Lett, 2015).

The subject of one data set is Hepatitis C virus. The experiment in a line: Antiviral activity against Hepatitis C virus genotype 1b infected in human Huh cells assessed as inhibition of viral replication by luciferase reporter assay. The data set is classed as functional, cell-based, Hepacivirus hominis. In short, it runs like this:
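HCV replicon EC50 determined in duplicate, using either a GT1b luciferase reporter read-out or RT-PCR quantification of replicon RNA.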

Data set [1] in a line: Inhibition of Hepatitis C virus genotype 1b C-terminal truncated NS5B RNA dependent RNA polymerase delta21 expressed in Escherichia coli by scintillation proximity assay. Set-up: species or system Hepatitis C virus subtype 1b. A digest of the protocol: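 Biochemical polymerase inhibition using a C-terminally truncated GT1b NS5BΔ21 construct. Values are the mean of duplicate measurements (n ≥ 2).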

Data set [2] in a line: Cytotoxicity against human HuH7 cells assessed as reduction in cell viability by MTT assay. The conditions noted are these: Huh-7 cells, read-out: TC50 (the source's name). The data set is classed as cell-based. In short, it runs like this:
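Cytotoxicity (TC50) measured by MTT read-out in the Huh-7 cell line.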

Data set [3] in a line: Half life in human liver microsomes at 2 uM. Format: ADME. A digest of the protocol:
(§1)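 Stability in liver microsomes with 2 µM initial compound concentration; half-life recorded.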

Data set [4] can be described thus: Half life in rat liver microsomes at 2 uM. Format: ADME. In short, it runs like this:
as §1

Data set [5] can be described thus: Permeability from apical to basolateral side of human Caco2 cells. The data set is classed as ADME, cell-based. The conditions noted are these: Caco-2, read-out: permeability. A digest of the protocol:
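Caco-2 permeability measured in the apical-to-basolateral direction, reported in cm/s.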

A short description of data set [6]: Lipophilicity, log D of the compound at pH 7.4. The data set is classed as physicochemical. The conditions noted are these: buffer.
Data set [7] in a line: Cmax in rat at 5 mg/kg, po. The data set is classed as ADME, organism-based. The arrangement: dose 5 mg/kg, route oral. The conditions noted are these: in vivo. A digest of the protocol:
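Rats fasted overnight, then given a single compound orally at 5 mg/kg in 0.5% methylcellulose, 0.3% Tween-80 and 1% NMP. Plasma Cmax measured. Liver/plasma concentration ratio taken at 8 h for single-compound dosing.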

Data set [8] concerns Salmonella typhimurium. The experiment in a line: Mutagenic activity in Salmonella typhimurium at 315 to 5000 ug/plate by Ames test in presence of S9 fraction. The data set is classed as toxicity, organism-based. The conditions noted are these: salmonella enterica subsp. enterica serovar typhimurium. A digest of the protocol:
(§2)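 Ames test on the free carboxylic acid forms using multiple strains and strain TA100 of Salmonella typhimurium, at 315–5000 µg per plate, run with and without S9 metabolic activation.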

The test system of data set [9] is Salmonella typhimurium. The experiment in a line: Mutagenic activity in Salmonella typhimurium at 315 to 5000 ug/plate by Ames test in absence of S9 fraction. Format: toxicity, organism-based. The conditions noted are these: salmonella enterica subsp. enterica serovar typhimurium. In short, it runs like this: as §2
The nature of data set [10]: Plasma concentration in rat at 4 mg/kg, po as cassette dosing measured at 1 hr post dose. The data set is classed as ADME, organism-based. Set-up: dose 4 mg/kg, route oral. A digest of the protocol:
(§3)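 Cassette dosing: a mixture of 4 compounds, each at 4 mg/kg, given orally to 2 fasted rats in 0.5% methylcellulose, 0.3% Tween-80 and 1% NMP. Plasma sampled at 1 and 2 h. Liver/plasma ratio determined at 2 h.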

The nature of data set [11]: Plasma concentration in rat at 4 mg/kg, po as cassette dosing measured at 2 hrs post dose. Format: ADME, organism-based. Set-up: dose 4 mg/kg, route oral. A digest of the protocol:
as §3

The nature of data set [12]: Ratio of drug up take in liver to plasma of rat at 4 mg/kg, po as cassette dosing measured at 2 hrs post dose. The arrangement: dose 4 mg/kg, route oral. Format: ADME, organism-based. In short, it runs like this: as §3

With `CCOc1cc(NC(=O)C2(NC(=O)c3ccc4c(C5CCCC5)c(-c5ncc(Cl)cn5)n(C)c4c3)CCC2)nnc1/C=C/C(=O)O`, the EC50 with Hepatitis C virus amounted to 360 nM. This compound had an IC50 in data set [1] of 80 nM. Also, the CC50 in data set [2] was over 10000 nM. Also, the half-life at 2 µM in data set [3] was 2.27 h; in [4], 3.78 h. In data set [5], the Papp A→B worked out at 1.6 ×10⁻⁶ cm/s. Also, in data set [6], the log distribution coefficient (logD) was found to be 3.4.
As for `CCOc1cc(NC(=O)C2(NC(=O)c3ccc4c(C5CCCC5)c(-c5ncc(Cl)cn5)n(C)c4c3)CCC2)ncc1/C=C/C(=O)O`, the EC50 in the data set with Hepatitis C virus was 33 nM. It took 85 nM to reach half-maximal inhibition in data set [1] (IC50). In [2], the CC50 is over 10000 nM. Moreover, the half-life at 2 µM in data set [3] stood at 2.42 h; in [4] it was 1.73 h. The Papp A→B in [5] amounted to 15 ×10⁻⁶ cm/s. Moreover, the maximum concentration (Cmax) in [7] turned out to be 1800 nM. The logD in data set [6] worked out at 3.
With `CCOc1nc(N)cnc1/C=C/C(=O)O`, the Activity result in the data set on Salmonella typhimurium [8] and with Salmonella typhimurium [9] was “Non-toxic” throughout.
On to `CCOc1cc(NC(=O)C2(NC(=O)c3ccc4c(C5CCCC5)c(-c5ncc(Cl)cn5)n(C)c4c3)CCC2)cnc1/C=C/C(=O)O`, for which, in the data set on Hepatitis C virus, the EC50 turned out to be 20 nM. For the same compound, the IC50 in [1] was determined as 110 nM. Further, the CC50 in data set [2] was over 10000 nM. Besides, the figures for the half-life at 2 µM in [3] and in [4] were 4.58 h and 2.38 h, respectively. For the same compound, in data set [5], the Papp A→B came out at 7.5 ×10⁻⁶ cm/s. In [10], this compound gave a concentration at 1 h of 400 nM. In data set [11], this compound yielded a concentration at 2 h of 100 nM. For the same compound, the Kp at 2 h in [12] turned out to be 5. Moreover, the logD in data set [6] was 3.9.
For the compound `CCOc1nc(N)ccc1/C=C/C(=O)O`, the Activity result in the data set with Salmonella typhimurium [8] and with Salmonella typhimurium [9] was “Non-toxic” throughout.
